Experimental data from ChEMBL document CHEMBL1142542, “Synthesis, mechanistic studies, and anti-proliferative activity of glutathione/glutathione S-transferase-activated nitric oxide prodrugs” (Bioorg Med Chem, 2008).

Assays:
[1] = molecular target: T1, Glutathione S-transferase Mu 1 (Homo sapiens) (UniProt P09488); assay: Specific activity of human recombinant Glutathione S-transferase Mu 1 at 50 uM by spectrophotometric analysis in presence of glutathione
T1 sequence (whole entry): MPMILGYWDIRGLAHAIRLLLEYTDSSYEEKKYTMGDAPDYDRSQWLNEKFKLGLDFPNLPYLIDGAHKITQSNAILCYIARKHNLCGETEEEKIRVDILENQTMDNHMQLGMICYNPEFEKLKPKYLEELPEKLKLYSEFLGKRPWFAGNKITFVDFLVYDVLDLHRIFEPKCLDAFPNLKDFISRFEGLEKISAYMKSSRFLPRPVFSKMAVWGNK
In short: (§1)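 Reaction of 1 mL held 0.1 M phosphate buffer pH 7.4, 1 mM GSH, 50 μM compound and a catalytic amount of GST. GSTA1-1 and GSTM1-1 were purified recombinant enzymes; GSTP1-1 was purified in-house. Enzymes were first checked for activity with CDNB. Reaction started by adding compound, and the absorbance decrease at its maximum was followed at 37 °C. Specific activity came from the change in extinction coefficient.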

[2] = molecular target: Glutathione S-transferase P (Homo sapiens) (UniProt P09211); assay: Specific activity of human Glutathione S-transferase P at 50 uM by spectrophotometric analysis in presence of glutathione; in short: as §1
Glutathione S-transferase P (Homo sapiens), sequence (P09211 2-210 limits assumed): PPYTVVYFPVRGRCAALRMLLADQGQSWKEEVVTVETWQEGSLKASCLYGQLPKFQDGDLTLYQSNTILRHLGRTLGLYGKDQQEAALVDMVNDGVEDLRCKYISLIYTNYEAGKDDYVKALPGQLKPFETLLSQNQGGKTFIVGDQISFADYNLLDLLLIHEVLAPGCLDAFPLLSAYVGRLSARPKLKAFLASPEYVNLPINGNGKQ

OVCAR-3 = assay: Antiproliferative activity against human OVCAR-3 cells after 72 hrs by MTT assay; type: functional, cell-based; conditions: OVCAR-3, 72 h
[3] = Antiproliferative activity against human HCT 116 cells after 72 hrs by MTT assay; type: functional, cell-based; conditions: HCT-116, 72 h
[4] = Antiproliferative activity against human 786O cells after 72 hrs by MTT assay; type: functional, cell-based; conditions: 786-0, 72 h
[5] = molecular target: T1, Glutathione S-transferase Mu 1 (Homo sapiens); assay: Specific activity of human recombinant Glutathione S-transferase Mu 1 at 50 uM by spectrophotometric analysis in presence of glutathione relative to O2-(2,4-dinitrophenyl) 1-[(4-ethoxycarbonyl)piperazin-1-yl]diazen-1-ium-1,2-diolate; in short: as §1
[6] = Antiproliferative activity against human H838 cells after 72 hrs by MTT assay; type: functional, cell-based; conditions: NCI-H838, 72 h
Caco-2 = assay: Antiproliferative activity against human Caco-2 cells after 72 hrs by MTT assay; type: functional, cell-based; conditions: Caco-2, 72 h
[7] = Stability assessed as nitric oxide release in 0.1 M phosphate buffer at pH 7.4 at 100 to 150 nM measured per mole in presence of glutathione by chemiluminescence analysis; type: physicochemical
[8] = molecular target: T2, Glutathione S-transferase A1 (Homo sapiens) (UniProt P08263); assay: Specific activity of human recombinant Glutathione S-transferase A1 at 50 uM by spectrophotometric analysis in presence of glutathione; in short: as §1
T2 sequence (whole entry): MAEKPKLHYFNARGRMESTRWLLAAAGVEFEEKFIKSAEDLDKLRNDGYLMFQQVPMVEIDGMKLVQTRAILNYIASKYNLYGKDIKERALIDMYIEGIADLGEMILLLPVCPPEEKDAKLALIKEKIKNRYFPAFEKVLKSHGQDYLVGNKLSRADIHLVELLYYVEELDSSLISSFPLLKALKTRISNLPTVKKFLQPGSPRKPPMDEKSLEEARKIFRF

PC-3 = assay: Antiproliferative activity against human PC-3 cells after 72 hrs by MTT assay; type: functional, cell-based; conditions: PC-3, 72 h
In short: (§2)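 MTT (CellTiter 96) proliferation assay. Seeded at 10⁴ per well and grown 24 h, then given rising compound concentrations in PBS (from 10 mM DMSO stocks) for 72 h. Six repeats per concentration, at least two independent experiments; IC50 reported.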

OVCAR-5 = assay: Antiproliferative activity against human OVCAR5 cells after 72 hrs by MTT assay; type: functional, cell-based; conditions: OVCAR-5, 72 h
[9] = Antiproliferative activity against human H1395 cells after 72 hrs by MTT assay; type: functional, cell-based; conditions: NCI-H1395, 72 h
[10] = molecular target: T2, Glutathione S-transferase A1 (Homo sapiens); assay: Specific activity of human recombinant Glutathione S-transferase A1 at 50 uM by spectrophotometric analysis in presence of glutathione relative to O2-(2,4-dinitrophenyl) 1-[(4-ethoxycarbonyl)piperazin-1-yl]diazen-1-ium-1,2-diolate; in short: as §1
[11] = molecular target: Glutathione S-transferase P (Homo sapiens) (UniProt P09211); assay: Specific activity of human Glutathione S-transferase P at 50 uM by spectrophotometric analysis in presence of glutathione relative to O2-(2,4-dinitrophenyl) 1-[(4-ethoxycarbonyl)piperazin-1-yl]diazen-1-ium-1,2-diolate; in short: as §1
[12] = Antiproliferative activity against human H441 cells after 72 hrs by MTT assay; type: functional, cell-based; conditions: NCI-H441, 72 h
U-937 = assay: Antiproliferative activity against human U937 cells after 72 hrs by MTT assay; type: functional, cell-based; conditions: U-937, 72 h
In short: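 Cells seeded at 10⁴ per well and grown 24 h, then exposed 72 h to increasing drug concentrations diluted in PBS from 10 mM DMSO stocks. Growth read by MTT assay. Six repeats per concentration, at least two independent experiments; IC50 reported.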

[13] = Antiproliferative activity against human UO-30 cells after 72 hrs by MTT assay; type: functional, cell-based; conditions: UO-30, 72 h
[14] = Antiproliferative activity against human BJ-5ta cells after 72 hrs by MTT assay; type: cell-based; conditions: hTERT-BJ
In short: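 10⁴ cells per well, allowed 24 h growth, then exposed 72 h to increasing concentrations added in PBS from 10 mM DMSO stocks. MTT proliferation read-out. Each concentration in six repeats, at least two independent experiments; IC50.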

HT-29 = assay: Antiproliferative activity against human HT-29 cells after 72 hrs by MTT assay; type: functional, cell-based; conditions: HT-29, 72 h
HL-60 = assay: Antiproliferative activity against human HL-60 cells after 72 hrs by MTT assay; type: functional, cell-based; conditions: HL-60, 72 h; in short: as §2
A549 = assay: Antiproliferative activity against human A549 cells after 72 hrs by MTT assay; type: functional, cell-based; conditions: A549, 72 h; in short: as §2
TK-10 = assay: Antiproliferative activity against human TK-10 cells after 72 hrs by MTT assay; type: functional, cell-based; conditions: TK-10, 72 h
[15] = Antiproliferative activity against HREpC cells after 72 hrs by MTT assay; type: cell-based; conditions: Homo sapiens
In short: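 Seeded at 10⁴ per well and grown 24 h before dosing. Compounds came from 10 mM DMSO stocks and were diluted in PBS to increasing concentrations. Exposure was 72 h, with MTT growth read-out. Six repeats per concentration, at least two independent experiments; IC50.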

HCT-15 = assay: Antiproliferative activity against human HCT-15 cells after 72 hrs by MTT assay; type: functional, cell-based; conditions: HCT-15, 72 h
[16] = Chemical stability assessed as half life in 0.1 M phosphate buffer at 33 uM at pH 7.4 in presence of glutathione; type: physicochemical; conditions: gsh, pH 7.4, 33 µM

CCOC(=O)N1CCN(/[N+]([O-])=N/Oc2ccc([N+](=O)[O-])cc2[N+](=O)[O-])CC1
Activity [1]: 126 µmol/min/mg
Activity [2]: 1.36 µmol/min/mg
IC50 (OVCAR-3): 800 nM
IC50 [3]: 700 nM
IC50 [4]: 800 nM
Activity [5]: 1
IC50 [6]: 4300 nM
IC50 (Caco-2): 2600 nM
Activity [7]: 1.7 mol/mol
Activity [8]: 66.3 µmol/min/mg
IC50 (PC-3): 1100 nM
IC50 (OVCAR-5): 1000 nM
IC50 [9]: 800 nM
Activity [10]: 1
Activity [11]: 1
IC50 [12]: 1000 nM
IC50 (U-937): 300 nM
IC50 [13]: 900 nM
IC50 [14]: 10000 nM
IC50 (HT-29): 800 nM
IC50 (HL-60): 200 nM
IC50 (A549): 1500 nM
IC50 (TK-10): 500 nM
IC50 [15]: 11300 nM
IC50 (HCT-15): 600 nM

CCOC(=O)N1CCCN(/[N+]([O-])=N/Oc2ccc([N+](=O)[O-])cc2[N+](=O)[O-])CC1
Activity [1]: 38 µmol/min/mg
Activity [2]: 0.16 µmol/min/mg
Activity [5]: 0.3
Activity [8]: 16.8 µmol/min/mg
Activity [10]: 0.25
Activity [11]: 0.12

CCOC(=O)N1CCN(/[N+]([O-])=N/Oc2ccc([N+](=O)[O-])cc2[N+](=O)[O-])CC1C (stereo unspecified)
Activity [1]: 112 µmol/min/mg
Activity [2]: 1.15 µmol/min/mg
Activity [5]: 0.89
Activity [8]: 55.5 µmol/min/mg
Activity [10]: 0.84
Activity [11]: 0.85

CCCOC(=O)N1CCN(/[N+]([O-])=N/Oc2ccc([N+](=O)[O-])cc2[N+](=O)[O-])CC1
Activity [1]: 126 µmol/min/mg
Activity [2]: 1.2 µmol/min/mg
IC50 [3]: 1500 nM
Activity [5]: 1
Activity [7]: 2 mol/mol
Activity [8]: 59 µmol/min/mg
IC50 (PC-3): 2000 nM
Activity [10]: 0.89
Activity [11]: 0.88
IC50 [12]: 2400 nM
IC50 (U-937): 700 nM
IC50 (HL-60): 1400 nM
IC50 (A549): 2400 nM
t1/2 [16]: 27 min
IC50 (HCT-15): 1300 nM

CCOC(=O)N1CCN(/[N+]([O-])=N/Oc2ccc([N+](=O)[O-])cc2[N+](=O)[O-])C(C)C1 (stereo unspecified)
Activity [1]: 110 µmol/min/mg
Activity [2]: 0.88 µmol/min/mg
Activity [5]: 0.87
Activity [8]: 47 µmol/min/mg
Activity [10]: 0.71
Activity [11]: 0.65

CCOC(=O)N1CC(C)N(/[N+]([O-])=N/Oc2ccc([N+](=O)[O-])cc2[N+](=O)[O-])CC1C (stereo unspecified)
Activity [1]: 49 µmol/min/mg
Activity [2]: 0.14 µmol/min/mg
Activity [5]: 0.39
Activity [8]: 17.6 µmol/min/mg
Activity [10]: 0.27
Activity [11]: 0.1

COC(=O)N1CCN(/[N+]([O-])=N/Oc2ccc([N+](=O)[O-])cc2[N+](=O)[O-])CC1
Activity [1]: 102 µmol/min/mg
Activity [2]: 0.98 µmol/min/mg
Activity [5]: 0.81
Activity [8]: 45.1 µmol/min/mg
Activity [10]: 0.68
Activity [11]: 0.72

CCOC(=O)N1C(C)CN(/[N+]([O-])=N/Oc2ccc([N+](=O)[O-])cc2[N+](=O)[O-])CC1C (stereo unspecified)
Activity [1]: 172 µmol/min/mg
Activity [2]: 1.17 µmol/min/mg
IC50 (OVCAR-3): 4900 nM
IC50 [3]: 9500 nM
Activity [5]: 1.36
Activity [7]: 1.75 mol/mol
Activity [8]: 70.3 µmol/min/mg
IC50 (PC-3): > 10000 nM
Activity [10]: 1.06
Activity [11]: 0.86
IC50 [12]: 8100 nM
IC50 (U-937): 4900 nM
IC50 (HL-60): 4700 nM
IC50 (A549): > 10000 nM
t1/2 [16]: 26 min
IC50 (HCT-15): 8200 nM
